# Reference: ChEMBL document CHEMBL1126829, “Synthesis and relative potencies of new constrained CRF antagonists” (1993)
# Where a SMILES comes first, the peptide text is derived from it. [ ]: non-standard residue; d: D form. NMeL = CN[C@@H](CC(C)C)C(=O)O; NMeA = CN[C@@H](C)C(=O)O
# Tests used:
# Rattus norvegicus [1] = species: Rattus norvegicus; experiment: Percent intrinsic activity was determined in rat pituitary cells; format: functional, Pituitary gland cell
# Rattus norvegicus [2] = species: Rattus norvegicus; experiment: Compound was tested in vitro to antagonize CRF-induced release of ACTH by rat pituitary cells in culture; format: functional, Pituitary gland cell
# Summary of the method: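 Collagenase-dispersed rat anterior pituitary cells were grown in monolayer culture for 3–5 days. Cells were then incubated for 3 h with peptide at several doses against 1 nM CRF stimulation (n = 3). ACTH secreted into the medium was measured by double-antibody RIA. Relative potencies were derived from the dose-response curves.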
Molecule,IA (Rattus norvegicus [1]),Potency (Rattus norvegicus [2])
CCCC[C@H](NC(=O)[C@H](CCC(=O)O)NC(=O)[C@H](CC(C)C)NC(=O)[C@@H](NC(=O)[C@H](CCC(=O)O)NC(=O)[C@H](CCCN=C(N)N)NC(=O)[C@](C)(CC(C)C)NC(=O)[C@H](CC(C)C)NC(=O)[C@H](Cc1c[nH]cn1)NC(=O)[C@H](N)Cc1ccccc1)C(C)C)C(=O)N[C@@H](C)C(=O)N[C@@H](CCCN=C(N)N)C(=O)NC(C)(C)C(=O)N[C@@H](CCC(=O)O)C(=O)N[C@@H](CCC(N)=O)C(=O)N[C@@H](CC(C)C)C(=O)NC(C)(C)C(=O)N[C@@H](CCC(N)=O)C(=O)N[C@@H](CCC(N)=O)C(=O)NC(C)(C)C(=O)N[C@@H](Cc1c[nH]cn1)C(=O)N[C@@H](CO)C(=O)N[C@@H](CC(N)=O)C(=O)N[C@@H](CCCN=C(N)N)C(=O)N[C@@H](CCCCN)C(=O)N[C@@H](CC(C)C)C(=O)N[C@@H](CCCC)C(=O)N[C@@H](CCC(=O)O)C(=O)N[C@H](C(=O)N[C@H](C(N)=O)[C@@H](C)CC)[C@@H](C)CC,8%,–
H-DLTFHLLREMLEMAKAEQEAEQAALNRLLLEEA-NH2,14%,0.12
CSCC[C@H](NC(=O)[C@H](CCC(=O)O)NC(=O)[C@H](CCCN=C(N)N)NC(=O)[C@H](CC(C)C)N(C)C(=O)[C@H](CC(C)C)NC(=O)[C@H](Cc1c[nH]cn1)NC(=O)[C@H](Cc1ccccc1)NC(=O)[C@@H](NC(=O)[C@H](CC(C)C)N(C)C(=O)[C@@H](N)CC(=O)O)[C@@H](C)O)C(=O)N[C@@H](CC(C)C)C(=O)N[C@@H](CCC(=O)O)C(=O)N[C@@H](CCSC)C(=O)N(C)[C@@H](C)C(=O)N[C@@H](CCCCN)C(=O)N[C@@H](C)C(=O)N[C@@H](CCC(=O)O)C(=O)N[C@@H](CCC(N)=O)C(=O)N(C)[C@@H](CC(C)C)C(=O)N[C@@H](C)C(=O)N[C@@H](CCC(=O)O)C(=O)N[C@@H](CCC(N)=O)C(=O)N[C@@H](C)C(=O)N(C)[C@@H](C)C(=O)N[C@@H](CC(C)C)C(=O)N[C@@H](CC(N)=O)C(=O)N[C@@H](CCCN=C(N)N)C(=O)N[C@@H](CC(C)C)C(=O)N(C)[C@@H](CC(C)C)C(=O)N[C@@H](CC(C)C)C(=O)N[C@@H](CCC(=O)O)C(=O)N[C@@H](CCC(=O)O)C(=O)N(C)[C@@H](C)C(N)=O (H-D[NMeL]TFHL[NMeL]REMLEM[NMeA]KAEQ[NMeL]AEQA[NMeA]LNRL[NMeL]LEE[NMeA]-NH2),0%,0
CCCC[C@H](NC(=O)[C@H](CCC(=O)O)NC(=O)[C@H](CC(C)C)NC(=O)[C@@H](NC(=O)[C@H](CCC(=O)O)NC(=O)[C@H](CCCN=C(N)N)NC(=O)[C@H](CC(C)C)NC(=O)[C@](C)(CC(C)C)NC(=O)[C@H](Cc1c[nH]cn1)NC(=O)[C@H](N)Cc1ccccc1)C(C)C)C(=O)N[C@@H](C)C(=O)N[C@@H](CCCN=C(N)N)C(=O)NC(C)(C)C(=O)N[C@@H](CCC(=O)O)C(=O)N[C@@H](CCC(N)=O)C(=O)N[C@@H](CC(C)C)C(=O)NC(C)(C)C(=O)N[C@@H](CCC(N)=O)C(=O)N[C@@H](CCC(N)=O)C(=O)NC(C)(C)C(=O)N[C@@H](Cc1c[nH]cn1)C(=O)N[C@@H](CO)C(=O)N[C@@H](CC(N)=O)C(=O)N[C@@H](CCCN=C(N)N)C(=O)N[C@@H](CCCCN)C(=O)N[C@@H](CC(C)C)C(=O)N[C@@H](CCCC)C(=O)N[C@@H](CCC(=O)O)C(=O)N[C@H](C(=O)N[C@H](C(N)=O)[C@@H](C)CC)[C@@H](C)CC,23%,–
